# According to ChEMBL document CHEMBL1130129, “Immunologically specific activation of a cephalosporin derivative of mitomycin C by monoclonal antibody beta-lactamase conjugates” (J Med Chem, 1997):
# How the values were obtained:
# [1] = target: Beta-lactamase (Enterobacter cloacae) (UniProt P05364); assay: Determination of kinetic constant (Kcat) for hydrolysis by beta-lactamase from Enterobacter cloacae P99
# How it was run: (§1)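 Purified E. cloacae β-lactamase (0.1 µg/mL) added to prodrug in PBS pH 7.2 containing 12.5 µg/mL bovine serum albumin, 23 °C; β-lactam hydrolysis followed by loss of absorbance at 260 nm. Initial velocities taken from linear portions of absorbance-time plots and used to derive kinetic constants.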
# [2] = Ratio of kinetic constants for hydrolysis by beta-lactamase from Enterobacter cloacae P99 (kcat/Km); set-up: unit not given here; how it was run: as §1
# Sequence of Beta-lactamase (Enterobacter cloacae) (P05364 21-381 limits assumed): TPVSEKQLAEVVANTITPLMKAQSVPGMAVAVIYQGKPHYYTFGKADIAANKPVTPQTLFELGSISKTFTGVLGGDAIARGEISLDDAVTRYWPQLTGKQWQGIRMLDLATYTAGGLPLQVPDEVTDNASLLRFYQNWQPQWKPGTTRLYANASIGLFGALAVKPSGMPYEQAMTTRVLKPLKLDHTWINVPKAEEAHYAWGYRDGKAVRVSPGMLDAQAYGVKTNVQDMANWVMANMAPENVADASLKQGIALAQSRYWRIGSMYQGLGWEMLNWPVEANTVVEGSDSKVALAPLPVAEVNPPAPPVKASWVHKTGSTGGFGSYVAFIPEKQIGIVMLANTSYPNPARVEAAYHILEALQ
SMILES,k cat [1] [s⁻¹],Ratio [2]
CO[C@@]12[C@H](COC(N)=O)C3=C(C(=O)C(C)=C(NCC4=C(C(=O)O)N5C(=O)[C@@H](NC(=O)CCCC(=O)O)[C@H]5SC4)C3=O)N1C[C@@H]1N[C@@H]12,248,2.1
COc1cccc2c1C(=O)c1c(O)c3c(c(O)c1C2=O)C[C@@](O)(C(=O)CO)C[C@@H]3OC1CC(NC(=O)OCC2=C(C(=O)O)N3C(=O)[C@@H](NC(=O)CCCC(=O)O)[C@H]3SC2)C(O)C(C)O1 (some centres undefined),,2.5
O=C(O)CCCC(=O)N[C@@H]1C(=O)N2C(C(=O)O)=C(COC(=O)Nc3ccc(N(CCCl)CCCl)cc3)CS[C@H]12,337,7.8
O=C(Cc1ccccc1)N[C@@H]1C(=O)N2C(C(=O)O)=C(COC(=O)Nc3ccc(N(CCCl)CCCl)cc3)CS[C@H]12,119,17
CO[C@@]12[C@H](COC(N)=O)C3=C(C(=O)C(C)=C(NCC4=C(C(=O)O)N5C(=O)[C@@H](NC(=O)Cc6ccccc6)[C@H]5SC4)C3=O)N1C[C@@H]1N[C@@H]12,476,9.7
